Measurements collected from several papers.
Cell line: Vero
Observed: cell growth or viability

| Compound | assay | setting | endpoint | value |
| --- | --- | --- | --- | --- |
| CO[C@@]12[C@H](COC(N)=O)C3=C(C(=O)C(C)=C(N)C3=O)N1C[C@@H]1N[C@@H]12 | resazurin | – | CC50 | 0.39 µM |
| CN(C)c1ncnc2c1ncn2[C@@H]1O[C@H](CCl)[C@@H](NC(=O)[C@H](CSC(c2ccccc2)c2ccccc2)NC(=O)OC(C)(C)C)[C@H]1O | MTT | – | CC50 | > 100 µM |
| O=C(Cn1ccnc1[N+](=O)[O-])NCc1ccccc1 | MTT | – | CC50 | 142 µM |
| CC1(F)CN(C(=O)Cn2c(=O)c(C(=O)NCc3ccc(Cl)cc3)cc3nc(N4CCNC4=O)cnc32)C1 | CCK-8 | 5 days | CC50 | > 40 µM |
| O=C(NNC(=O)c1cc2ccccc2s1)c1ccc([N+](=O)[O-])o1 | MTT | 48 h | CC50 | 75 µM |
| CN1CCN(c2cnc3c(cc(C(=O)NCc4ccc(Cl)cc4)c(=O)n3CC(=O)N3CC(C)(F)C3)n2)C1=O | CCK-8 | 5 days | CC50 | > 40 µM |
| CCCN(CCc1cccs1)[C@H]1CCc2c(O)cccc2C1 | resazurin | – | CC50 | 9.48 µM |
| COC(=O)COc1c(Cc2cc(C(C)(C)CC(C)(C)C)cc(-n3nc4ccccc4n3)c2OCC(=O)OC)cc(C(C)(C)CC(C)(C)C)cc1-n1nc2ccccc2n1 | MTT | 10 µM, 48 h | viability | 89.5% |
